Reference: ChEMBL document CHEMBL1152588, “New potent P-glycoprotein modulators with the cucurbitane scaffold and their synergistic interaction with doxorubicin on resistant cancer cells” (Bioorg Med Chem, 2009)
pIC50: −log10 of the molar value.

Assays:
[1] = target: T1, ATP-dependent translocase ABCB1 (Homo sapiens, UniProt P08183); test: Reversal of human MDR1-mediated multidrug resistance in mouse L5178Y cells expressing MDR1 assessed as forward scatter count measured by cell size ratio at 20 uM after 10 mins by flow cytometry; assay type: cell-based
Summary of the method: (§1)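 Parental and MDR1-transfected L5178 cells at 2×10^6/mL in serum-free McCoy's 5A. Compound (0.5–20 µM; verapamil 22 µM as positive control) added 10 min at room temperature, then rhodamine 123 20 min at 37 °C. Cells washed twice, resuspended in PBS, flow cytometry on 10,000 cells (FSC, SSC, mean FL-1). FAR = (MDR treated/MDR control)/(parental treated/parental control); single representative experiment.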

[2] = tested on: L5178Y; test: Antiproliferative activity against multidrug resistance mouse L5178Y cells expressing human MDR1 after 72 hrs by MTT assay; assay type: functional; details: read-out: ID50 (the source's name)
Summary of the method: (§2)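 L5178 mouse T-cell lymphoma cells, parental or transfected with human MDR1 via pHa MDR1/A retrovirus. Transfected cells were kept under 60 ng/mL colchicine. Cells grew in McCoy's 5A with 10% heat-inactivated horse serum at 37 °C, 5% CO2. 1×10^4 cells/well with rising compound concentrations, 72 h at 37 °C. MTT 4 h, SDS 10% overnight, OD 550 nm (ref 630 nm). % inhibition vs cell/medium controls; ID50 mean ± SD of three experiments.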

[3] = tested on: L5178Y; test: Reversal of human MDR1-mediated multidrug resistance in mouse L5178Y cells expressing MDR1 assessed as mean fluorescence intensity of rhodamine-123 uptake after 10 mins by flow cytometry; assay type: functional; summary of the method: as §1
[4] = target: T1, ATP-dependent translocase ABCB1; test: Reversal of human MDR1-mediated multidrug resistance in mouse L5178Y cells expressing MDR1 assessed as fluorescence activity ratio at 2 uM after 10 mins by rhodamine-123 exclusion test; assay type: cell-based; summary of the method: as §1
[5] = tested on: L5178Y; test: Reversal of multidrug resistance in mouse L5178Y cells assessed as mean fluorescence intensity of rhodamine-123 uptake after 10 mins by flow cytometry; assay type: functional; summary of the method: as §1
[6] = target: T1, ATP-dependent translocase ABCB1; test: Reversal of human MDR1-mediated multidrug resistance in mouse L5178Y cells expressing MDR1 assessed as side scatter count measured by cell size ratio at 2 uM after 10 mins by flow cytometry; assay type: cell-based; summary of the method: as §1
[7] = target: T1, ATP-dependent translocase ABCB1; test: Reversal of human MDR1-mediated multidrug resistance in mouse L5178Y cells expressing MDR1 assessed as mean fluorescence intensity of rhodamine-123 uptake at 20 uM after 10 mins by flow cytometry; assay type: cell-based; summary of the method: as §1
[8] = target: T1, ATP-dependent translocase ABCB1; test: Reversal of human MDR1-mediated multidrug resistance in mouse L5178Y cells expressing MDR1 assessed as side scatter count measured by cell size ratio at 20 uM after 10 mins by flow cytometry; assay type: cell-based; summary of the method: as §1
[9] = target: T1, ATP-dependent translocase ABCB1; test: Reversal of human MDR1-mediated multidrug resistance in mouse L5178Y cells expressing MDR1 assessed as forward scatter count measured by cell size ratio at 2 uM after 10 mins by flow cytometry; assay type: cell-based; summary of the method: as §1
[10] = target: T1, ATP-dependent translocase ABCB1; test: Reversal of human MDR1-mediated multidrug resistance in mouse L5178Y cells expressing MDR1 assessed as mean fluorescence intensity of rhodamine-123 uptake at 2 uM after 10 mins by flow cytometry; assay type: cell-based; summary of the method: as §1
[11] = target: T1, ATP-dependent translocase ABCB1; test: Reversal of human MDR1-mediated multidrug resistance in mouse L5178Y cells expressing MDR1 assessed as fluorescence activity ratio at 20 uM after 10 mins by rhodamine-123 exclusion test; assay type: cell-based; summary of the method: as §1
[12] = Octanol-water partition coefficient, log D of the compound; assay type: physicochemical
[13] = tested on: L5178Y; test: Antiproliferative activity against mouse L5178Y cells after 72 hrs by MTT assay; assay type: functional; details: read-out: ID50 (the source's name); summary of the method: as §2
[14] = tested on: L5178Y; test: Potentiation of doxorubicin-induced anticancer activity against mouse L5178Y cells expressing MDR1 assessed as fractional inhibitory concentration after 72 hrs by checkerboard microplate assay; assay type: functional
Summary of the method: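 Checkerboard combination on MDR1-transfected L5178 lymphoma cells: doxorubicin diluted along one plate axis, resistance modifier along the other; 5×10^4 cells/well; 72 h at 37 °C in CO2 incubator; growth read by MTT staining. FIC = ID50 in combination/ID50 alone for each agent; summed FIX <0.5 synergism, 0.51–1 additive, 1–2 indifferent, >2 antagonism.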

[15] = target: T1, ATP-dependent translocase ABCB1; test: Reversal of human MDR1-mediated multidrug resistance in mouse L5178Y cells expressing MDR1 assessed as fluorescence activity ratio at 1 uM after 10 mins by rhodamine-123 exclusion test; assay type: cell-based; summary of the method: as §1
[16] = target: T1, ATP-dependent translocase ABCB1; test: Reversal of human MDR1-mediated multidrug resistance in mouse L5178Y cells expressing MDR1 assessed as forward scatter count measured by cell size ratio at 0.5 uM after 10 mins by flow cytometry; assay type: cell-based; summary of the method: as §1
[17] = target: T1, ATP-dependent translocase ABCB1; test: Reversal of human MDR1-mediated multidrug resistance in mouse L5178Y cells expressing MDR1 assessed as side scatter count measured by cell size ratio at 1 uM after 10 mins by flow cytometry; assay type: cell-based; summary of the method: as §1
[18] = target: T1, ATP-dependent translocase ABCB1; test: Reversal of human MDR1-mediated multidrug resistance in mouse L5178Y cells expressing MDR1 assessed as forward scatter count measured by cell size ratio at 1 uM after 10 mins by flow cytometry; assay type: cell-based; summary of the method: as §1
[19] = target: T1, ATP-dependent translocase ABCB1; test: Reversal of human MDR1-mediated multidrug resistance in mouse L5178Y cells expressing MDR1 assessed as side scatter count measured by cell size ratio at 0.5 uM after 10 mins by flow cytometry; assay type: cell-based; summary of the method: as §1
[20] = target: T1, ATP-dependent translocase ABCB1; test: Reversal of human MDR1-mediated multidrug resistance in mouse L5178Y cells expressing MDR1 assessed as mean fluorescence intensity of rhodamine-123 uptake at 1 uM after 10 mins by flow cytometry; assay type: cell-based; summary of the method: as §1
[21] = target: T1, ATP-dependent translocase ABCB1; test: Reversal of human MDR1-mediated multidrug resistance in mouse L5178Y cells expressing MDR1 assessed as mean fluorescence intensity of rhodamine-123 uptake at 0.5 uM after 10 mins by flow cytometry; assay type: cell-based; summary of the method: as §1
[22] = target: T1, ATP-dependent translocase ABCB1; test: Reversal of human MDR1-mediated multidrug resistance in mouse L5178Y cells expressing MDR1 assessed as fluorescence activity ratio at 0.5 uM after 10 mins by rhodamine-123 exclusion test; assay type: cell-based; summary of the method: as §1
[23] = tested on: L5178Y; test: Reversal of human MDR1-mediated multidrug resistance in mouse L5178Y cells expressing MDR1 fluorescence activity ratio of rhodamine-123 uptake after 10 mins by flow cytometry

T1 sequence (P08183 whole entry): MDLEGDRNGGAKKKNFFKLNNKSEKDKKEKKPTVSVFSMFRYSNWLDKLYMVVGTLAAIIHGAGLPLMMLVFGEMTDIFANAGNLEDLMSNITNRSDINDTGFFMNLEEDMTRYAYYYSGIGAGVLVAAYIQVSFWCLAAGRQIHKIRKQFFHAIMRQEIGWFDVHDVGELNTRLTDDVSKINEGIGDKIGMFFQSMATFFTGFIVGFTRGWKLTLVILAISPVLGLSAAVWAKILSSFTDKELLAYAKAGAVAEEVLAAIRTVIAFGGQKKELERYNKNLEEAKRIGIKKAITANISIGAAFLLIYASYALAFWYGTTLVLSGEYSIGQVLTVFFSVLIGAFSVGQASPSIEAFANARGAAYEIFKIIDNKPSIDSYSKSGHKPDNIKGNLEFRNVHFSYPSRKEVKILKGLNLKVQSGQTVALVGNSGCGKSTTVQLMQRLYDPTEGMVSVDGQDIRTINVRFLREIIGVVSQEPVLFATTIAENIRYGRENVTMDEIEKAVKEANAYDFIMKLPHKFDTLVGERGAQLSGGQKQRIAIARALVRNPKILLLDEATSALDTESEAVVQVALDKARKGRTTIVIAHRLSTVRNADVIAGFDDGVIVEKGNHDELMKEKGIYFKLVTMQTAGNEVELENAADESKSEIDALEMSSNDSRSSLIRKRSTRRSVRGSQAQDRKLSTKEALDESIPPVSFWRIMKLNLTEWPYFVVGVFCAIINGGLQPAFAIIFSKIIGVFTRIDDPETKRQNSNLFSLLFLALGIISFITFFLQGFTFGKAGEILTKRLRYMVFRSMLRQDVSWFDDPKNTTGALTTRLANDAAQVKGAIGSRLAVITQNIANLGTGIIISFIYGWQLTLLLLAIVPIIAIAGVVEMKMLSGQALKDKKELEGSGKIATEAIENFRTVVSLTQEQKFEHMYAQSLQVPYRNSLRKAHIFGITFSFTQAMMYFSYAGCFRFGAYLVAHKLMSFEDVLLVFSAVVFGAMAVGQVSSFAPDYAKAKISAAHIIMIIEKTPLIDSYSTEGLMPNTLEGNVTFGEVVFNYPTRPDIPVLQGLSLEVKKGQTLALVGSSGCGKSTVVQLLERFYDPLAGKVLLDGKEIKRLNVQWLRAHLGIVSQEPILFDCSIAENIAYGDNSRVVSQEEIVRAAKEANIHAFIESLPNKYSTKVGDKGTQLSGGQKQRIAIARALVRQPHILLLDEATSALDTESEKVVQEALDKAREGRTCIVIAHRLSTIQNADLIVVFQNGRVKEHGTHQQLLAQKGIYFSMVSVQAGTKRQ

Activity [1]	Activity [4]	Activity [6]	Activity [7]	Activity [8]	Activity [9]	Activity [10]	Activity [11]	logD [12]	SMILES	pIC50 [2]	Activity [3]	Activity [5]	pIC50 [13]	fractional inhibitory concentration index (FICI) [14]	also measured
447.4	1.07	261.2	579.8	257.6	441.8	13.95	44.3	5.2	C[C@H](C/C=C/C(C)(C)O)[C@H]1CC[C@@]2(C)[C@@H]3[C@@H](O)C=C4[C@@H](CC[C@H](O)[C@]4(C)CO)[C@]3(C)CC[C@]12C [BALSAMINAGENIN A]	4.59	10.6	959.5	4.71		
454.4	5.98	261.1	1365.1	238.6	428.7	78.4	104.2	5.8	COC(C)(C)/C=C/C[C@@H](C)[C@H]1CC[C@@]2(C)[C@@H]3[C@@H](O)C=C4[C@@H](CC[C@H](O)[C@]4(C)CO)[C@]3(C)CC[C@]12C [BALSAMINAGENIN B]	4.77	10.6	959.5	4.81	0.18	
441.6	1.45	253.8	1171.1	249.7	429.6	19	89.4	5.3	COC(C)(C)/C=C/C[C@@H](C)[C@H]1CC[C@@]2(C)[C@@H]3[C@@H](O[C@H]4O[C@@H](CO)[C@H](O)[C@H](O)[C@@H]4O)C=C4[C@@H](CC[C@H](O)C4(C)C)[C@]3(C)CC[C@]12C [BALSAMINOSIDE A]	4.68	10.6	959.5	5.08	0.37	
551.8	42.1	215.4	399.5	206.8	468.8	365.7	46	7.3	CO[C@H]1C=C2[C@@H](CC[C@H](O)C2(C)C)[C@]2(C)CC[C@]3(C)[C@@H]([C@H](C)C[C@@H](O)C=C(C)C)CC[C@@]3(C)[C@H]12 [KARAVELAGENIN C]	4.77	9.5	1034.3	5.20	0.28	Activity [15]: 15; Activity [16]: 456.4; Activity [17]: 217.8; Activity [18]: 460.7; Activity [19]: 215.3; Activity [20]: 130; Activity [21]: 12.7; Activity [22]: 1.5
518.1	35.2	254.9	612.7	222.4	470.2	671.2	34.2	8	CO[C@H]1C=C2[C@@H](CC[C@H](O)C2(C)C)[C@]2(C)CC[C@]3(C)[C@@H]([C@H](C)C[C@H](C=C(C)C)OC(C)=O)CC[C@@]3(C)[C@H]12 [KARAVOATE A]	4.46			4.59	0.44	
462.9	5.7	247	671.2	249.3	454.9	102.1	37.5	8.6	CO[C@H]1C=C2[C@@H](CC[C@H](OC(C)=O)C2(C)C)[C@]2(C)CC[C@]3(C)[C@@H]([C@H](C)C[C@H](C=C(C)C)OC(C)=O)CC[C@@]3(C)[C@H]12 [KARAVOATE B]	4.22			4.31		
481.3	1.7	249.9	726.8	242.5	466.3	30.3	40.6	8.3	CCC(=O)O[C@@H](C=C(C)C)C[C@@H](C)[C@H]1CC[C@@]2(C)[C@@H]3[C@@H](OC)C=C4[C@@H](CC[C@H](O)C4(C)C)[C@]3(C)CC[C@]12C [KARAVOATE C]	4.36			4.38		
463.1	0.9	237.9	42.3	230.8	454	16.2	2.4	8.9	CCC(=O)O[C@H]1CC[C@@H]2C(=C[C@H](OC)[C@@H]3[C@@]2(C)CC[C@]2(C)[C@@H]([C@H](C)C[C@H](C=C(C)C)OC(=O)CC)CC[C@@]32C)C1(C)C [KARAVOATE D]	< 3.88			< 3.88		
461.9	1	235.9	388.7	236.3	448.7	18	21.7	8.7	CCCC(=O)O[C@@H](C=C(C)C)C[C@@H](C)[C@H]1CC[C@@]2(C)[C@@H]3[C@@H](OC)C=C4[C@@H](CC[C@H](O)C4(C)C)[C@]3(C)CC[C@]12C [KARAVOATE E]	4.13			4.29		
									COc1ccc(CCN(C)CCCC(C#N)(c2ccc(OC)c(OC)c2)C(C)C)cc1OC (stereo unspecified) [VERAPAMIL]		97.1				FAR [23]: 7.4
